Screening results from PubChem.
Compounds with a hit are over-represented: about 2.2% of the library has one in this group of screens.
NR2E3 ag-1: NR2E3 agonists in two-hybrid cells, primary screen, cell-based, luminescence, CHO-S, Gal4-NCOR/VP16-NR2E3 | Photoreceptor-specific nuclear receptor (Homo sapiens), Q9Y5X4 | luciferase | inhibition of corepressor binding, % at 3.98 µM | hit rate 0.35% among 360,000 | AID 602229, 2012;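 active means inhibition above the mean of all tested compounds plus 3 SD, cut at about 70% in these data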;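 further: higher means lower luciferase signal from less NR2E3 corepressor binding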
Target sequence (Q9Y5X4 whole entry, looked up, the tested form may be a part): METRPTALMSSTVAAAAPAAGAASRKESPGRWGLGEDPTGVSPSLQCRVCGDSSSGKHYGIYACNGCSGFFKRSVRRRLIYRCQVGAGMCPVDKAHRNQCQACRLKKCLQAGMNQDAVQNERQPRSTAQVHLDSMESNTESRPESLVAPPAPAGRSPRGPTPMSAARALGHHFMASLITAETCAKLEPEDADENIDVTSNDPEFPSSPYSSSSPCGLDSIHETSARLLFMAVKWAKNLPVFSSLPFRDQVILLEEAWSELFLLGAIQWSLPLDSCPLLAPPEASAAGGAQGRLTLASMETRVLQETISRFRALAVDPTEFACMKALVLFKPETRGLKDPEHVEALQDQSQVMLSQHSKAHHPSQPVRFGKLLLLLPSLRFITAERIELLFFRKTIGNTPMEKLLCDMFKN
Jurkat NFkB inh: inhibitors of induced NF-kB luciferase reporter, primary screen, TCR NF-kB activation inhibitor project, cell-based, luminescence, uHTS. Jurkat, PMA/ionomycin-induced NF-kB luciferase reporter. inhibition, % at 4 µM. hit rate 0.53% among 330,000. AID 435003, 2010; in the data active means inhibition above about 50%
FGF22 binding: binders of human FGF22 protein, primary screen, FGF22 synaptogenesis inhibitor project, biophysical, thermal shift, single point; Fibroblast growth factor 22 (Homo sapiens), Q9HCT0; activity (Tm shift, normalised), % at 9.99 µM; recombinant FGF22 thermal shift, SYPRO orange fluorescence; percent of sucrose octasulfate shift, DMSO zero; hit rate 1.5% among 340,000; AID 651658, 2012;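 active means mean Tm shift, scaled 0 neutral to 100 positive control, at about 1.3% or above, every replicate too, limit read from the data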
Target sequence (Q9HCT0 whole entry, looked up): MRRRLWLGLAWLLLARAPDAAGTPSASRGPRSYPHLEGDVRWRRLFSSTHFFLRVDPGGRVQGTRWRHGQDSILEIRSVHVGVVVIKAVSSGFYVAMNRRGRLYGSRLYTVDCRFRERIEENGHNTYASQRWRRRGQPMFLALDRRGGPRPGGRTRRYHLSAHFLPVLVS
NR2E3 ag-2: inhibitors of NR2E3-RetCOR corepressor binding, primary screen, NR2E3 agonist project, biochemical, TR-FRET, GST-NR2E3, biotin-RetCOR; inhibition of corepressor binding, % at 4.78 µM; 1536-well; AID 2300, 2010; hit rate 0.12% among 320,000; Photoreceptor-specific nuclear receptor (Homo sapiens), Q9Y5X4;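 active means percent inhibition above the cutoff of mean plus 3 SD of all tested compounds, set per screening campaign, cut at about 20% in these data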
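Material: NR2E3–RetCOR corepressor complex / Incubation: Compound–protein incubation for 5 h at 4 °C / Dosing: compound at 4.8 µM, single dose / Detection: time-resolved FRET / Benchmarks: high control biotin, low control 0.6% DMSO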
miR122 inh: miR-122 Renilla sensor signal increase in Huh7, primary screen, miR-122 inhibitor project, cell-based, single point, plate reader; Huh7 miR-122 Renilla luciferase sensor, 48 h; neutral wells = 0, positive control = 100; activation (reporter increase), % at 12.5 µM; hit rate 0.3% among 340,000;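 active means mean replicate activation score at least 90 and every replicate individually at or above 90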;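 further: higher luciferase means less miR-122 activity so hits act as miR-122 inhibitors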
697 NFkB inh: inhibitors of PMA/ionomycin-induced NF-kB reporter, 697 cells, primary screen, B-cell NF-kB inhibitor project, cell-based, luminescence, uHTS | AID 435022, 2010 | inhibition, % at 4 µM | hit rate 0.33% among 330,000 | 697 B-cell NF-kB luciferase reporter, 16 h; in the data active means inhibition above about 35%
A number is an active result.

What do the screens show for `CCCCC(=O)NC(c1ccccc1OC)c1ccc2cccnc2c1O` (stereo not given)?
NR2E3 ag-1: inactive; Jurkat NFkB inh: inactive; FGF22 binding: inactive; NR2E3 ag-2: inactive; miR122 inh: inactive; 697 NFkB inh: inactive

How did O=C(c1ccc(-c2ccccc2)cc1)c1ccccc1C(=O)N1CCOCC1 do in these assays?
NR2E3 ag-1: inactive; Jurkat NFkB inh: inactive; NR2E3 ag-2: inactive; miR122 inh: inactive; 697 NFkB inh: inactive

Results for C[C@@H]1CN([C@H](C)CO)C(=O)Cc2cc(NC(=O)c3ccncc3)ccc2O[C@@H]1CN(C)S(=O)(=O)c1ccc(Cl)cc1 ?
FGF22 binding: inactive; miR122 inh: inactive

How did C[C@@H]1CC[C@]2(C(=O)O)CC[C@]3(C)C(=CCC4[C@]56CC[C@@](O)(OC5)C(C)(C)C6CC[C@]43C)C2[C@H]1C (stereo not given in full) do in these assays?
NR2E3 ag-1: 94; Jurkat NFkB inh: inactive; NR2E3 ag-2: inactive; miR122 inh: inactive; 697 NFkB inh: inactive

Results for CCn1ccnc1CN(C)Cc1cn(-c2ccccc2)nc1-c1ccc(OC)cc1F ?
NR2E3 ag-1: inactive; Jurkat NFkB inh: inactive; FGF22 binding: 45; NR2E3 ag-2: inactive; miR122 inh: inactive; 697 NFkB inh: inactive

Results for Cc1ccc(NC(=O)CNC(=O)N2CC(=O)Nc3ccccc32)cc1F ?
NR2E3 ag-1: inactive; Jurkat NFkB inh: inactive; FGF22 binding: inactive; NR2E3 ag-2: inactive; miR122 inh: inactive; 697 NFkB inh: inactive

What do the screens show for `COc1ccc2c3c(n(C)c2c1)[C@H](CO)N(Cc1nccs1)CC31CN(C(=O)CC2CC2)C1`?
FGF22 binding: inactive

What do the screens show for `N#C/C(=C(/O)CSc1ncn[nH]1)c1nc2ccccc2[nH]1`?
NR2E3 ag-1: inactive; Jurkat NFkB inh: inactive; FGF22 binding: 44; NR2E3 ag-2: inactive; 697 NFkB inh: inactive

What do the screens show for `CCN1C=C(C(C)=O)C(=O)CC1`?
NR2E3 ag-1: inactive; FGF22 binding: 43

Results for Cc1ccc(S(=O)(=O)Nc2ccc3c(c2)C(=O)N([C@H](C)CO)C[C@H](C)[C@@H](CN(C)C(=O)NC2CCCCC2)O3)cc1 ?
FGF22 binding: inactive; miR122 inh: inactive

What do the screens show for `C[C@H](CO)N1C[C@H](C)[C@H](CN(C)S(=O)(=O)c2ccc(Cl)cc2)Oc2ccc(NS(C)(=O)=O)cc2C1=O`?
miR122 inh: inactive

How did COc1nccnc1NS(=O)(=O)c1ccc(NC(=O)c2cccc(C)c2)cc1 do in these assays?
NR2E3 ag-1: inactive; Jurkat NFkB inh: inactive; FGF22 binding: 43.4; NR2E3 ag-2: inactive; 697 NFkB inh: inactive

How did C[C@@H]1CN([C@H](C)CO)S(=O)(=O)c2ccc(C#CCN(C)C)cc2O[C@@H]1CN(C)Cc1ccc2c(c1)OCO2 do in these assays?
FGF22 binding: inactive; miR122 inh: inactive

What do the screens show for `C[C@H](CO)N1C[C@H](C)[C@H](CN(C)S(=O)(=O)c2ccc(F)cc2)OCc2ccccc2-c2ccccc2C1=O`?
FGF22 binding: inactive

How did Cn1cc(-c2ccc(Cl)cc2)cc(C#N)c1=O do in these assays?
NR2E3 ag-1: inactive; Jurkat NFkB inh: inactive; FGF22 binding: 43; NR2E3 ag-2: inactive; miR122 inh: inactive; 697 NFkB inh: inactive

How did COc1ccc(NC(=O)N(C)C[C@@H]2Oc3ccc(NC(=O)Nc4ccc5c(c4)OCO5)cc3CC(=O)N([C@@H](C)CO)C[C@@H]2C)cc1 do in these assays?
FGF22 binding: inactive; miR122 inh: inactive

Results for CN(CCc1cnn(C)c1)C(=O)CCc1nnc(CCCc2ccccc2)o1 ?
NR2E3 ag-1: inactive; Jurkat NFkB inh: inactive; FGF22 binding: 43; NR2E3 ag-2: inactive; 697 NFkB inh: inactive

How did Cc1ccc(SCCN)cc1C do in these assays?
NR2E3 ag-1: inactive; Jurkat NFkB inh: inactive; FGF22 binding: 43.4; NR2E3 ag-2: inactive; 697 NFkB inh: inactive

How did O=C(Nc1ccc2c(c1)OCO2)c1ccc(S(=O)(=O)N2CCCC2)cc1 do in these assays?
NR2E3 ag-1: inactive; Jurkat NFkB inh: inactive; FGF22 binding: 45; NR2E3 ag-2: inactive; 697 NFkB inh: inactive

What do the screens show for `COc1ccc(S(=O)(=O)N(C)C[C@@H]2Oc3ccc(NC(=O)CCCCCC(=O)Nc4ccccc4N)cc3CC(=O)N([C@H](C)CO)C[C@@H]2C)cc1`?
FGF22 binding: inactive; miR122 inh: inactive

How did O=C(CSc1nc2ccccc2[nH]1)Nc1ccc(F)cc1 do in these assays?
NR2E3 ag-1: inactive; Jurkat NFkB inh: inactive; FGF22 binding: inactive; NR2E3 ag-2: inactive; miR122 inh: inactive; 697 NFkB inh: inactive

Results for COc1ccc(S(=O)(=O)N(C)C[C@@H]2Oc3ccc(N(C)C)cc3CC(=O)N([C@@H](C)CO)C[C@H]2C)cc1 ?
FGF22 binding: inactive; miR122 inh: inactive

What do the screens show for `CSc1ncccc1C(=O)Nc1nc2ccc(Oc3ccccc3)cc2s1`?
NR2E3 ag-1: inactive; Jurkat NFkB inh: inactive; FGF22 binding: 43.3; NR2E3 ag-2: inactive; miR122 inh: inactive; 697 NFkB inh: inactive

How did Cc1cc(C(=O)Nc2cccc3c2O[C@H](CN(C)C(=O)Nc2ccc(F)cc2)[C@@H](C)CN([C@@H](C)CO)C3=O)n(C)n1 do in these assays?
FGF22 binding: inactive; miR122 inh: inactive

How did CNC[C@H]1OCCCC[C@H](C)Oc2ccc(NC(=O)CCC(F)(F)F)cc2C(=O)N([C@H](C)CO)C[C@@H]1C do in these assays?
miR122 inh: inactive

Results for CCN(CC)CCNC(=O)c1ccc(NC(=O)Cc2ccccc2F)cc1 ?
NR2E3 ag-1: inactive; Jurkat NFkB inh: inactive; FGF22 binding: inactive; NR2E3 ag-2: inactive; miR122 inh: inactive; 697 NFkB inh: inactive

What do the screens show for `Cn1cc(CNCc2cn[nH]c2-c2ccc(F)cc2)c(-c2ccc3c(c2)OCCO3)n1`?
NR2E3 ag-1: inactive; Jurkat NFkB inh: inactive; FGF22 binding: inactive; NR2E3 ag-2: inactive; 697 NFkB inh: inactive

Results for CCOc1ccc(OCc2ccc(C(=O)N/N=C(\C)c3ccccn3)cc2)cc1 ?
NR2E3 ag-1: inactive; FGF22 binding: 43.1; NR2E3 ag-2: inactive

How did COC(=O)CSc1nnc(CNC(=O)c2ccc(S(=O)(=O)N(C)C)cc2)n1C do in these assays?
NR2E3 ag-1: inactive; Jurkat NFkB inh: inactive; FGF22 binding: 43.3; NR2E3 ag-2: inactive; 697 NFkB inh: inactive
